Source: ChEMBL document CHEMBL2384994, “Discovery and evaluation of piperid-4-one-containing mono-carbonyl analogs of curcumin as anti-inflammatory agents” (Bioorg Med Chem, 2013)
Activity calls are given as the source filed them. No cut-off for these calls is given here.

Columns and labels:
RAW264.7 [1] = assay: Antiinflammatory activity in mouse RAW264.7 cells assessed as inhibition of LPS-induced IL6 release at 10 uM incubated for 2 hrs prior to LPS-challenge measured after 22 hrs by ELISA relative to LPS-treated control; type: functional
Procedure, shortened: (§1)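 Pretreated with compound or DMSO vehicle for 2 h (screen at 10 µM; dose series 1, 5, 10 µM), then LPS 0.5 µg/mL for 22 h. Medium IL-6 measured by ELISA, normalized to cellular total protein, expressed as % of LPS control. Mean ± SE of 3–6 independent experiments.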

MPM [2] = assay: Inhibition of NFkappaB activation in ICR mouse MPM cells assessed as inhibition of LPS-induced IkappaB degradation at 10 uM incubated for 2 hrs prior to LPS-challenge measured after 1 hr by Western blot analysis; type: cell-based
Procedure, shortened: (§2)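 Primary peritoneal macrophages from ICR mice plated at 1.2 × 10⁶/plate overnight. Pretreated with DMSO or compound for 2 h, then LPS 10 ng/mL for 1 h. Cells lysed; 40–60 µg lysate run on 10% SDS-PAGE and blotted to nitrocellulose. Blocked in TBS pH 7.6 with 0.05% Tween 20 and 5% milk. Probed for IκB, p-JNK, p-ERK, p-p38 against GAPDH or the total protein. Detection by HRP secondary and ECL. Optical density given as % of control.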

RAW264.7 [3] = assay: Antiinflammatory activity in mouse RAW264.7 cells assessed as inhibition of LPS-induced IL6 release incubated for 2 hrs prior to LPS-challenge measured after 22 hrs by ELISA; type: functional, cell-based; procedure, shortened: as §1
Mus musculus [4] = assay: Antiinflammatory activity in C57BL/6 mouse assessed as protection against LPS-induced septic death by measuring survival at 15 mg/kg, ip administered 15 mins prior to LPS challenge measured after 7 days relative to vehicle-treated control; type: functional; conditions: route intraperitoneal
Procedure, shortened: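 Male C57BL/6 mice (18–22 g), n = 10 per group, given compound ip 15 min before LPS (20 mg/kg, iv). Compound at 2 mg/mL in water with macrogol 15 hydroxystearate (5–10% final) ± medium-chain triglycerides (0.5–2% final), dissolved at 37 °C. Vehicle was 10% solubilizer plus 2% MCT. Survival and body weight recorded every 24 h for 7 days.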

RAW264.7 [5] = assay: Cytotoxicity against mouse RAW264.7 cells; type: cell-based
Mus musculus [6] = assay: Toxicity in C57BL/6 mouse assessed as decrease in body weight at 20 mg/kg, ip after 3 days; type: organism-based; set-up: dose 20 mg/kg, route intraperitoneal; conditions: in vivo, 72 h
Procedure, shortened: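 Male C57BL/6 mice (18–22 g) given compound ip at 20 mg/kg, prepared at 2 mg/mL in water with macrogol 15 hydroxystearate (5–10%) ± MCT (0.5–2%). Vehicle was 10% solubilizer with 2% MCT. LPS 20 mg/kg iv given 15 min later. Body weight and survival recorded every 24 h for 7 days; n = 10 per group.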

MPM [7] = assay: Inhibition of LPS-induced ERK phosphorylation in ICR mouse MPM cells at 10 uM incubated for 2 hrs prior to LPS-challenge measured after 1 hr by Western blot analysis; type: cell-based; procedure, shortened: as §2
MPM [8] = assay: Inhibition of LPS-induced ERK phosphorylation in ICR mouse MPM cells incubated for 2 hrs prior to LPS-challenge measured after 1 hr by Western blot analysis; type: cell-based; procedure, shortened: as §2
MPM [9] = assay: Inhibition of NFkappaB activation in ICR mouse MPM cells assessed as inhibition of LPS-induced IkappaB degradation incubated for 2 hrs prior to LPS-challenge measured after 1 hr by Western blot analysis; type: cell-based; procedure, shortened: as §2
[10] = molecular target: MAP kinase p38 (Mus musculus) (UniProt P47811+O08911+Q9WUI1+Q9Z1B7); assay: Inhibition of LPS-induced p38 phosphorylation in ICR mouse MPM cells at 10 uM incubated for 2 hrs prior to LPS-challenge measured after 1 hr by Western blot analysis; type: cell-based; procedure, shortened: as §2
MPM [11] = assay: Inhibition of LPS-induced JNK phosphorylation in ICR mouse MPM cells at 10 uM incubated for 2 hrs prior to LPS-challenge measured after 1 hr by Western blot analysis; type: cell-based; procedure, shortened: as §2
MPM [12] = assay: Inhibition of LPS-induced JNK phosphorylation in ICR mouse MPM cells incubated for 2 hrs prior to LPS-challenge measured after 1 hr by Western blot analysis; type: cell-based; procedure, shortened: as §2

O=C(/C=C/c1ccc(O)c(O)c1)/C=C/c1ccc(O)c(O)c1
inhibition (RAW264.7 [1]): Active

COc1cc(/C=C2\CNC/C(=C\c3cc(OC)c(OC)c(OC)c3)C2=O)cc(OC)c1OC
inhibition (MPM [2]): Active
IC50 (RAW264.7 [3]): < 1000 nM
inhibition (RAW264.7 [3]): Dose-dependent effect
Activity (Mus musculus [4]): 80%
Activity (RAW264.7 [5]): Non-toxic
Activity (Mus musculus [6]): Toxic
inhibition (MPM [7]): Active
inhibition (MPM [8]): Dose-dependent effect
inhibition at 10 µM (RAW264.7 [1]): 96%
inhibition (MPM [9]): Dose-dependent effect

O=C1/C(=C/c2ccc(O)cc2)CNC/C1=C\c1ccc(O)cc1
inhibition [10]: inactive

CN1C/C(=C\c2ccc(F)cc2)C(=O)/C(=C/c2ccc(F)cc2)C1
inhibition (RAW264.7 [1]): Active

CCCN1C/C(=C\c2ccc(OC)c(OC)c2)C(=O)/C(=C/c2ccc(OC)c(OC)c2)C1
inhibition (MPM [2]): inactive
IC50 (RAW264.7 [3]): 2040 nM
inhibition (RAW264.7 [3]): Dose-dependent effect
Activity (RAW264.7 [5]): Non-toxic
inhibition (MPM [7]): inactive
inhibition (MPM [11]): inactive
inhibition at 10 µM (RAW264.7 [1]): 90%
inhibition [10]: inactive

O=C1/C(=C/c2ccccc2F)CNC/C1=C\c1ccccc1F
inhibition (RAW264.7 [1]): Active

CCCN1C/C(=C\c2ccccc2Cl)C(=O)/C(=C/c2ccccc2Cl)C1
inhibition (RAW264.7 [1]): Active

COc1ccc(/C=C2\CN(C)C/C(=C\c3ccc(OC)c(OC)c3)C2=O)cc1OC
inhibition at 10 µM (RAW264.7 [1]): 90%

COc1cc(/C=C/C(=O)CC(=O)/C=C/c2ccc(O)c(OC)c2)ccc1O
inhibition (MPM [11]): Active

CCN1C/C(=C\c2ccccc2Br)C(=O)/C(=C/c2ccccc2Br)C1
inhibition (RAW264.7 [1]): Active

O=C1/C(=C/c2cccc(O)c2)CNC/C1=C\c1cccc(O)c1
IC50 (RAW264.7 [3]): 4190 nM
inhibition (RAW264.7 [3]): Dose-dependent effect
Activity (RAW264.7 [5]): Non-toxic

O=C1/C(=C/c2ccc(O)c(O)c2)CCC/C1=C\c1ccc(O)c(O)c1
inhibition (RAW264.7 [1]): Active

COc1ccc(/C=C2\CNC/C(=C\c3ccc(OC)c(OC)c3)C2=O)cc1OC
inhibition (MPM [2]): Active
IC50 (RAW264.7 [3]): 2680 nM
inhibition (RAW264.7 [3]): Dose-dependent effect
Activity (Mus musculus [4]): 60%
Activity (RAW264.7 [5]): Non-toxic
Activity (Mus musculus [6]): Toxic
inhibition (MPM [7]): Active
inhibition (MPM [11]): Active
inhibition (MPM [8]): Dose-dependent effect
inhibition (MPM [12]): Dose-dependent effect
inhibition at 10 µM (RAW264.7 [1]): 98%
inhibition (MPM [9]): Dose-dependent effect

O=C1/C(=C/c2ccc(O)c(O)c2)CC/C1=C\c1ccc(O)c(O)c1
inhibition (RAW264.7 [1]): Active

CN1C/C(=C\c2ccccc2F)C(=O)/C(=C/c2ccccc2F)C1
inhibition (RAW264.7 [1]): Active
